In ChEMBL document CHEMBL1140701, “Synthesis, conformational analysis, and biological evaluation of 1-hexylindolactam-V10 as a selective activator for novel protein kinase C isozymes” (J Med Chem, 2008) one finds Ki, Ratio Ki and Activity data, which are given here for six molecules.

Experiment [1] has as its target T1, Protein kinase C gamma type (Homo sapiens, UniProt P05129). The experiment is described as follows: Displacement of [3H]PDBu from PKCgamma C1A domain. The method, boiled down:
(§1)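 [3H]PDBu (20 nM, 16.3 Ci/mmol) competition binding with synthetic PKC C1 peptides (10–40 nM) in 50 mM Tris-maleate pH 7.4 at 4 °C, with 50 µg/mL phosphatidylserine, 3 mg/mL bovine γ-globulin and varied inhibitor concentrations. IC50 is the concentration giving 50% inhibition of specific binding. Ki derived by the Sharkey–Blumberg method. SD from at least two separate experiments.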
For orientation: Displacement assays read how much labelled ligand stays bound in the presence of the test substance.

Experiment [2] has as its target Protein kinase C delta type (Homo sapiens, UniProt Q05655). The experiment is described as follows: Displacement of [3H]PDBu from PKCdelta C1B domain. The method, boiled down: as §1
Experiment [3] in a line: Displacement of [3H]PDBu from PKCdelta C1B P11dfP mutant. The method, boiled down: as §1
A short description of experiment [4]: Displacement of [3H]PDBu from PKCgamma C1A P11dfP mutant. In a few lines:
as §1

Experiment [5] in a line: Selectivity ratio of PKCdelta C1B domain over PKCdelta C1B P11dfP mutant.
Experiment [6] can be described thus: Selectivity ratio of PKCgamma C1A domain over PKCgamma C1A P11dfP mutant.
Experiment [7] addresses T2, Protein kinase C beta type (Homo sapiens, UniProt P05771). The experiment is described as follows: Displacement of [3H]PDBu from PKCbeta C1A domain at 10 uM. The method, boiled down: (§2)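 Competition for specific [3H]PDBu (20 nM, 16.3 Ci/mmol) binding to C1 peptide (10–40 nM) was tested with a single 10 µM competitor. The buffer was 50 mM Tris-maleate (pH 7.4 at 4 °C) with 50 µg/mL dioleoylphosphatidylserine and 3 mg/mL bovine γ-globulin.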
Target sequence in this assay (P05771 2-671 limits assumed): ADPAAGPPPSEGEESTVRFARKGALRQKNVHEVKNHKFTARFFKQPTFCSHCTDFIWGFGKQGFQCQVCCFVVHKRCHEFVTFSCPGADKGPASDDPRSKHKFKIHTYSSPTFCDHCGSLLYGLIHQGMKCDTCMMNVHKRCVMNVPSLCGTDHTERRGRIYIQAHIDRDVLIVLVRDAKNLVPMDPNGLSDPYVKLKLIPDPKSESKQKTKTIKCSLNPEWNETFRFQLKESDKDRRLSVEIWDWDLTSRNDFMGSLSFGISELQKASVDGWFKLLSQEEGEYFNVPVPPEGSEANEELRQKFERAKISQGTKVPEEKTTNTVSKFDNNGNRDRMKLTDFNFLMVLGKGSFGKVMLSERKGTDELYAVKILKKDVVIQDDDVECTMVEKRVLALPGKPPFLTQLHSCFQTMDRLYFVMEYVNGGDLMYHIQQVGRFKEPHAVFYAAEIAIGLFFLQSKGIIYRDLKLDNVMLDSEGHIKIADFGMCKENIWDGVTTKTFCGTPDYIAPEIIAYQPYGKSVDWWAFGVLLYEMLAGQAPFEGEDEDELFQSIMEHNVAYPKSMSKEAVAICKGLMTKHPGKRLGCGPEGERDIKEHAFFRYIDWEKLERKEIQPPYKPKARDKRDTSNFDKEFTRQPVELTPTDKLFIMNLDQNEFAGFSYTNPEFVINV

The target in experiment [8] is T2, Protein kinase C beta type. Put plainly: Displacement of [3H]PDBu from PKCbeta C1B domain at 10 uM. The method, boiled down: as §2
Target sequence in this assay (P05771 2-671 limits assumed): as above
Experiment [9] addresses T3, Protein kinase C alpha type (Homo sapiens, UniProt P17252). Put plainly: Displacement of [3H]PDBu from PKCalpha C1A domain. In a few lines: as §1
In experiment [10] the target is T3, Protein kinase C alpha type. Put plainly: Displacement of [3H]PDBu from PKCalpha C1B domain. In a few lines: as §1
For experiment [11], the target named is T2, Protein kinase C beta type. Put plainly: Displacement of [3H]PDBu from PKCbeta C1A domain. The method, boiled down: as §1
Target sequence in this assay (P05771 whole entry, the tested form may be a part): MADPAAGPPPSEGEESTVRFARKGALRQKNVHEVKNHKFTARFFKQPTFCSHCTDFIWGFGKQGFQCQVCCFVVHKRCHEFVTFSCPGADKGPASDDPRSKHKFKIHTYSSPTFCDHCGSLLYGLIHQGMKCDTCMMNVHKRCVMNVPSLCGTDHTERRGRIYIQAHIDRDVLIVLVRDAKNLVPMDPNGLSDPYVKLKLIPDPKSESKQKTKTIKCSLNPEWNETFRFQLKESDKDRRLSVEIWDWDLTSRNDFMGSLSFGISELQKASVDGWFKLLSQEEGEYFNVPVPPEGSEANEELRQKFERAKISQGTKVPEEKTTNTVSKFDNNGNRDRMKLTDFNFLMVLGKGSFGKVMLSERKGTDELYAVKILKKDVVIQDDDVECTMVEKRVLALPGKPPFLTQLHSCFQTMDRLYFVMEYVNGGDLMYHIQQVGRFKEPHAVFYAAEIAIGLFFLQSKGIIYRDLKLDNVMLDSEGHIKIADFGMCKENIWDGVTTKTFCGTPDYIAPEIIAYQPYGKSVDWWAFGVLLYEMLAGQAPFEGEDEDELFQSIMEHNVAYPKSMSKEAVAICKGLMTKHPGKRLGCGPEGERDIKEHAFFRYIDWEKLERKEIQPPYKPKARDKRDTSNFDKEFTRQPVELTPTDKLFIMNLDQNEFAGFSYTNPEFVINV
Experiment [12] deals with T2, Protein kinase C beta type. Put plainly: Displacement of [3H]PDBu from PKCbeta C1B domain. In a few lines:
as §1
Target sequence in this assay (P05771 whole entry, the tested form may be a part): as above

In experiment [13] the target is T1, Protein kinase C gamma type. Put plainly: Displacement of [3H]PDBu from PKCgamma C1B domain. The method, boiled down: as §1
The target of experiment [14] is T4, Protein kinase C epsilon type (Homo sapiens, UniProt Q02156).
T4 sequence (Q02156 whole entry): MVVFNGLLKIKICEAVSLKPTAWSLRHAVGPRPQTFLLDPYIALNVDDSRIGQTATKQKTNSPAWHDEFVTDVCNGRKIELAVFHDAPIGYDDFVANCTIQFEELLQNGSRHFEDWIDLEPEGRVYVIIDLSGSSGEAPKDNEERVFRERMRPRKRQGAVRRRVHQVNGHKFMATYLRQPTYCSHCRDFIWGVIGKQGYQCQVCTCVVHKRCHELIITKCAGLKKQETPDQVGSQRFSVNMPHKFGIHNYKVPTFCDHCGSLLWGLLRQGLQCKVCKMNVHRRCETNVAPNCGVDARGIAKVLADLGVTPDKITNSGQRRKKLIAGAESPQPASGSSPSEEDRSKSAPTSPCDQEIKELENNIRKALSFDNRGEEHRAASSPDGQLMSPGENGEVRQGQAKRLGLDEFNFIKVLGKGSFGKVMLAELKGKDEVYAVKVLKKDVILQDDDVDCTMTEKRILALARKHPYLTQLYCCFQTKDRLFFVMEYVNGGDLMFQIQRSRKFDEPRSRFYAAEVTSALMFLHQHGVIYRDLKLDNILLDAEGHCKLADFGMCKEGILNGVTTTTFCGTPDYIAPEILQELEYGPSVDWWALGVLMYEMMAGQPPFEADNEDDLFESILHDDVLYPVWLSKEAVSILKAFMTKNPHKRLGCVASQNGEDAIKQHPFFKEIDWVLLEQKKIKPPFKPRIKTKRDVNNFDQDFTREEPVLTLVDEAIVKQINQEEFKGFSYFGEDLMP
Put plainly: Displacement of [3H]PDBu from PKCepsilon C1B domain. In a few lines: (§3)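 Synthetic PKC C1 peptides (10–40 nM; about 3 nM properly folded, estimated from earlier Scatchard Bmax) were incubated with 20 nM [3H]PDBu (16.3 Ci/mmol) in 50 mM Tris-maleate (pH 7.4 at 4 °C). The mix also held 50 µg/mL 1,2-dioleoyl-sn-glycero-3-phospho-L-serine, 3 mg/mL bovine γ-globulin and varied inhibitor. IC50 came from probit analysis and Ki from the Sharkey–Blumberg method.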

The target in experiment [15] is Protein kinase C eta type (Homo sapiens, UniProt P24723). The experiment is described as follows: Displacement of [3H]PDBu from PKCeta C1B domain. The method, boiled down:
as §3

Experiment [16] deals with Protein kinase C theta type (Homo sapiens, UniProt Q04759). The experiment is described as follows: Displacement of [3H]PDBu from PKCtheta C1B domain. In a few lines:
as §3

Molecules are shown by their SMILES. Activity calls are given as the source filed them. The rule behind the calls is not given here.

Sequence of Protein kinase C delta type (Q05655 whole entry, the tested form may be a part): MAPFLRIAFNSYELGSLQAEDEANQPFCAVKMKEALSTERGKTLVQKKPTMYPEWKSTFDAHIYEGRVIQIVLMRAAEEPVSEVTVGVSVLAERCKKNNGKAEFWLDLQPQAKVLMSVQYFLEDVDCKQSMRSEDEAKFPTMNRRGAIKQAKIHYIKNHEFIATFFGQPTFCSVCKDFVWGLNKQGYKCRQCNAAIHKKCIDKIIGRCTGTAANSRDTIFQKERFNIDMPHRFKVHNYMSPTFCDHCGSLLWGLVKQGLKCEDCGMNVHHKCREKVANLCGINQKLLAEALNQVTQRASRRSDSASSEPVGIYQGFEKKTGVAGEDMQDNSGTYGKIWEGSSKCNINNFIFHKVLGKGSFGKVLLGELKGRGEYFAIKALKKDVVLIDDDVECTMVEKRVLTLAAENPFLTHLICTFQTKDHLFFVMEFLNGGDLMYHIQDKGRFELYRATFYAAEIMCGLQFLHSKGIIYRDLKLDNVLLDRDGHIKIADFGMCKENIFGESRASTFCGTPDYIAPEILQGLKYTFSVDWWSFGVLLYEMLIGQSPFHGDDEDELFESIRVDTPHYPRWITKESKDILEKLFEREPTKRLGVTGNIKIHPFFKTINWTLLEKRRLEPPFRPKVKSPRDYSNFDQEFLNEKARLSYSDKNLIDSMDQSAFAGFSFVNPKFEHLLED
Sequence of Protein kinase C eta type (P24723 whole entry, the tested form may be a part): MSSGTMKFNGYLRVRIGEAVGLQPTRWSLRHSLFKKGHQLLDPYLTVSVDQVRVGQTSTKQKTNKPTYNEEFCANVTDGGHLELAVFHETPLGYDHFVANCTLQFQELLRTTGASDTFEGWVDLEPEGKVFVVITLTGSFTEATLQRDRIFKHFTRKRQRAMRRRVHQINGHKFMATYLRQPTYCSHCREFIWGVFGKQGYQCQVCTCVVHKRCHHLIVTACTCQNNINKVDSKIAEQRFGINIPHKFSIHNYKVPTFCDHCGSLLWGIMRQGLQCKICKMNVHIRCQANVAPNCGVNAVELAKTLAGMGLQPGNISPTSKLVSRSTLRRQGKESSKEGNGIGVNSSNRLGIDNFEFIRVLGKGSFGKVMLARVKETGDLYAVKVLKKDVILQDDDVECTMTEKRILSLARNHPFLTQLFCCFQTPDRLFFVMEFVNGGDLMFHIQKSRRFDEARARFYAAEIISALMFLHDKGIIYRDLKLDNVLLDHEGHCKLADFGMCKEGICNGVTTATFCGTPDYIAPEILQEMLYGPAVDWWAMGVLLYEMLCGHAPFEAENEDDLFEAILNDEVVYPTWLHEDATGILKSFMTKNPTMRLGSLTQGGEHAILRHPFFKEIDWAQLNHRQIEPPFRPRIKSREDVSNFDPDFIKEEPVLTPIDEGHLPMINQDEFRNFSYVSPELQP
Sequence of Protein kinase C theta type (Q04759 whole entry, the tested form may be a part): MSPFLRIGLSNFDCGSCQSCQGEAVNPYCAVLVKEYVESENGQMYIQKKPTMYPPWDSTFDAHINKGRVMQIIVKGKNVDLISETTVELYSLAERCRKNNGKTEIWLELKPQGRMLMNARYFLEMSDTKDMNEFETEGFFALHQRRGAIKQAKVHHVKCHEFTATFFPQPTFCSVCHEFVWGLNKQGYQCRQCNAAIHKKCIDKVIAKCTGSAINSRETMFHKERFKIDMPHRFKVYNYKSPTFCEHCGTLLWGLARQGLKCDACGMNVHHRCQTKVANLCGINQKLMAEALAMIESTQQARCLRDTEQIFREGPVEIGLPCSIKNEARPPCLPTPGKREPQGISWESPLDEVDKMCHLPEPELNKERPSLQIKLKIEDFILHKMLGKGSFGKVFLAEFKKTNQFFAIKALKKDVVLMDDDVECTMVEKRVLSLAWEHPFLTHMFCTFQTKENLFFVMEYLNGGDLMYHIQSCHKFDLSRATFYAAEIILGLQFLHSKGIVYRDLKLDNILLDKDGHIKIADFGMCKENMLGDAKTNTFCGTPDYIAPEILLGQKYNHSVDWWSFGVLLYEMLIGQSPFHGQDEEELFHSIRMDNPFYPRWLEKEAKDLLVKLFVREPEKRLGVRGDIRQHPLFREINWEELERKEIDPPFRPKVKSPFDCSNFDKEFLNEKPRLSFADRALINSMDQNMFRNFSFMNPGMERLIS

The Ki is the dissociation constant of the complex between target and ligand, obtained from inhibition or displacement. A higher Ki goes with lower affinity. With `CC(C)[C@H]1C(=O)N[C@H](CO)Cc2ccccc2N1C`, the inhibitory constant (Ki) in [1] is 3100 nM; in experiment [2] it was 410 nM; in experiment [3], 436 nM; in [4], 2500 nM. Further, the Ratio Ki was 1.1 in experiment [5] and 0.8 in [6].

In the case of `CCCCCCn1cc2c3c(c(Cl)ccc31)N(C)[C@@H](C(C)C)C(=O)N[C@H](CO)CC2`, the outcome in experiment [7] and in experiment [8] was inactive.

In the case of `CCCCCCn1cc2c3c(cccc31)N(C)[C@@H](C(C)C)C(=O)N[C@H](CO)C2`, the Ki in [9] is 5.8 nM; in [10], 43 nM; in experiment [11], 9.8 nM; in experiment [12], 11 nM; in experiment [1], 15 nM; in [13] it was 39 nM. Moreover, the Ki came to 0.46 nM in experiment [2]; 0.47 nM in [14]; 0.34 nM in experiment [15]; 1.4 nM in experiment [16]; 3.7 nM in [3]; 71 nM in experiment [4]. For the same molecule, the figures for the Ratio Ki in experiment [5] and in experiment [6] were 8 and 4.7, respectively.

Take `CC(C)[C@H]1C(=O)N[C@H](CO)Cc2c[nH]c3cccc(c23)N1C` [INDOLACTUM]: the Ki in [9] stood at 21 nM; in experiment [11], 19 nM; in experiment [1], 89 nM; in experiment [13], 59 nM; in experiment [2], 11 nM; in [3], 130 nM. This molecule came in with a Ki in experiment [4] of 690 nM. The Ratio Ki in experiment [5] was 11.8; in [6], 7.8.

Regarding `CCCCCCn1cc2c3c(cccc31)N(C)[C@@H](C(C)C)C(=O)N[C@H](CO)CC2`, the Ki was 6700 nM in [9]; over 10000 nM in experiment [10]; 9200 nM in experiment [11]; 440 nM in experiment [12]; 11000 nM in experiment [1]; 420 nM in [13]. For the same molecule, the Ki in experiment [2] was determined as 15 nM; in experiment [14] it was 29 nM; in experiment [15] it was 25 nM; in experiment [16] it was 12 nM; in experiment [3], 120 nM; in experiment [4], 14000 nM. Also, the results for the Ratio Ki in experiment [5] and in experiment [6] were 8 and 1.3, respectively.

In the case of `CCCCCCn1c(Br)c2c3c(cccc31)N(C)[C@@H](C(C)C)C(=O)N[C@H](CO)CC2`, the result in [7] and in [8] was inactive.
